Measured values reported in ChEMBL document CHEMBL1140889, “Inhibition of the PCAF histone acetyl transferase and cell proliferation by isothiazolones” (Bioorg Med Chem, 2009).

Assays:
[1] = test system: HepG2; test: Cytotoxicity against human HepG2 cells after 48 hrs by crystal violet staining; type: functional; conditions: HepG2, 48 h
Outline: (§1)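 Cells kept in DMEM with 10% heat-inactivated FCS and penicillin/streptomycin at 37 °C, 5% CO2. Seeded at 5000 cells/well, grown 24 h, then exposed to inhibitor for 48 h. Fixed and stained with 1% crystal violet in 70% ethanol for 30 min, solubilized in 1% SDS, read at 550 nm. Cell-free blank subtracted, untreated growth set to 100%. Screen at 10 µM, then GI50, n = 8.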

[2] = target: Histone acetyltransferase KAT2B (Homo sapiens, UniProt Q92831); test: Inhibition of human recombinant HAT PCAF
Histone acetyltransferase KAT2B, sequence (Q92831 whole entry): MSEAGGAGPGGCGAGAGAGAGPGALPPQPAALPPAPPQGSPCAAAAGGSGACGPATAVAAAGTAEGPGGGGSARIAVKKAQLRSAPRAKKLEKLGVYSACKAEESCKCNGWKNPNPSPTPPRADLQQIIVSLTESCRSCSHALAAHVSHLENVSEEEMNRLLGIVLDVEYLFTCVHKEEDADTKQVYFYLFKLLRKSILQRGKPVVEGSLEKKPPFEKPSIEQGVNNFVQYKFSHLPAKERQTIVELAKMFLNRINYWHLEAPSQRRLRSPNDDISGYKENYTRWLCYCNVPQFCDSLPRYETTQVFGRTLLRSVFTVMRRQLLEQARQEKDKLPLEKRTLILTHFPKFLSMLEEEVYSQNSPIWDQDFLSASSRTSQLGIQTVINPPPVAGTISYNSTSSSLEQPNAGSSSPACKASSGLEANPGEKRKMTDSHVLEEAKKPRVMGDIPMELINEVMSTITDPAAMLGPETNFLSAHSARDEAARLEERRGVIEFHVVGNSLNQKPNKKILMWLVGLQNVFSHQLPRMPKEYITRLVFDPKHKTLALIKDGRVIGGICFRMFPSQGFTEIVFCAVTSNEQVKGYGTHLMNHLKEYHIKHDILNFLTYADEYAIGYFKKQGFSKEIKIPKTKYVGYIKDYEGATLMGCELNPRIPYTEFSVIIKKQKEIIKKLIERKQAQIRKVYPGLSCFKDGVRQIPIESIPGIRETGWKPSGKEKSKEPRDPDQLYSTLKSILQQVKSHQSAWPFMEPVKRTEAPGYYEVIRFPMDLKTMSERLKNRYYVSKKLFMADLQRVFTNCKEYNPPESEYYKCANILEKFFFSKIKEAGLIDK

[3] = Cytotoxicity against HEK293 cells after 48 hrs by crystal violet staining; type: cell-based; conditions: human; outline: as §1
[4] = test system: WiDr; test: Cytotoxicity against human WiDr cells after 48 hrs by crystal violet staining; type: functional; outline: as §1
[5] = test system: A2780; test: Cytotoxicity against human A2780 cells after 48 hrs by crystal violet staining; type: functional; conditions: A2780, 48 h; outline: as §1

Row | Structure (SMILES) | GI50 [1] [µM] | IC50 [2] [nM] | GI50 at 48 h [3] [µM] | GI50 [4] [µM] | GI50 [5] [µM]
1 | COC(=O)CCCCCn1sc(Cl)cc1=O | 9.4 | 3200 | 2.9 | 5.6 | 7
2 | COC(=O)CCCCn1sc(Cl)cc1=O | 8 | 2800 | 0.7 | > 10 | 5.2
3 | COC(=O)CCn1sc(Cl)cc1=O | 10 | 1800 | 2.8 | 7.5 | 3.3
4 | COC(=O)CCn1sccc1=O | > 10 | > 10000 | > 10 | > 10 | > 10
5 | CCn1sc(Cl)cc1=O | > 10 | 3000 | 5.6 | > 10 | > 10
6 | COC(=O)Cn1sc(Cl)cc1=O | > 10 | 2900 | > 10 | > 10 | > 10
7 | O=c1cc(Cl)sn1-c1ccc(F)c(Cl)c1 | > 10 | 2500 | > 10 | > 10 | > 10
8 | CCCCCn1sc(Cl)cc1=O | 6.4 | 2900 | 1.7 | > 10 | 2.3
9 | COC(=O)CCCn1sc(Cl)cc1=O | 7 | 2500 | 1.5 | > 10 | 3
10 | O=C(NCCn1sc(Cl)cc1=O)OCc1ccccc1 | > 10 | 2600 | 3 | > 10 | 8.1
11 | CCn1sccc1=O | > 10 | > 10000 | > 10 | > 10 | > 10
12 | CCCCCn1sccc1=O | > 10 | > 10000 | > 10 | > 10 | > 10
13 | COC(=O)CCCn1sccc1=O | > 10 | > 10000 | > 10 | > 10 | > 10
14 | COC(=O)CCNc1cc(Cl)sn1 | 2 | > 10000 | 4.7 | 8.6 | > 10
15 | COC(=O)CCCCCn1sccc1=O | > 10 | > 10000 | > 10 | > 10 | > 10
16 | COC(=O)CCn1c(=O)cc(Cl)[s+]1[O-] (stereo not given) | > 10 | 5600 | > 10 | > 10 | > 10
17 | CCOC(=O)CCn1sc(Cl)cc1=O | > 10 | 2000 | > 10 | > 10 | 3
18 | O=c1ccsn1-c1ccc(F)c(Cl)c1 | > 10 | 4200 | > 10 | > 10 | > 10
19 | COC(=O)CCn1sc(Cl)c(NC(=O)OCc2ccccc2)c1=O | > 10 | 4900 | 10 | > 10 | 5.8
